Experimental data from ChEMBL document CHEMBL1134719, “Design, synthesis and stability of N-acyloxymethyl- and N-aminocarbonyloxymethyl-2-azetidinones as human leukocyte elastase inhibitors” (Bioorg Med Chem Lett, 2001).
The source made the active and inactive calls. The calls are words filed in the database; no cut-off is given here.

Legend:
[1] = Half-life in pH 7.4 phosphate buffer at 37 degree C; format: ADME
[2] = target: T1, Neutrophil elastase (Homo sapiens) (UniProt P08246); test: (§1) Second-order rate constant for the inhibition of human leukocyte elastase
T1 sequence (whole entry): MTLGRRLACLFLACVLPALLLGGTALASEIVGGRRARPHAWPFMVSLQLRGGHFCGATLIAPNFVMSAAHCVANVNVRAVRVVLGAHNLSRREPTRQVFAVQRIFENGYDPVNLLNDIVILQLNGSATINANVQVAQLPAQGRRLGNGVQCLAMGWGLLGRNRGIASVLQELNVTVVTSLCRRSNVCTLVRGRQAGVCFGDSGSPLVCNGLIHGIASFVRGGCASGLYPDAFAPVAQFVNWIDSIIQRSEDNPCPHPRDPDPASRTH
Method in brief: (§2)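 Pre-incubation (Kitz–Wilson) kinetics at 25 °C. Enzyme and inhibitor were incubated, and aliquots were withdrawn at several time intervals into a cuvette holding substrate in HEPES buffer. After 30 s, the absorbance change was followed for 60 s.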

[3] = target: T2, Chymotrypsin-like elastase family member 2A (Sus scrofa) (UniProt P08419); test: Second-order rate constant for the inhibition of PPE (pancreatic porcine elastase); NI=no inhibition
T2 sequence (whole entry): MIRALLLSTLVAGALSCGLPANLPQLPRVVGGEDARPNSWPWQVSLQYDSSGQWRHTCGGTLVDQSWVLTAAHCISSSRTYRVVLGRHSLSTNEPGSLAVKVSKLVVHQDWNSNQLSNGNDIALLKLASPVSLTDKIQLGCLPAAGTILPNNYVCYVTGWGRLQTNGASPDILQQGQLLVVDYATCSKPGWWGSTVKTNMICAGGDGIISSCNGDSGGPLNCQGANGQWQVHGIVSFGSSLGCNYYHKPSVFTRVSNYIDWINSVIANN
Method in brief: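 Porcine pancreatic elastase was assayed at 25 °C with an inhibitor-to-enzyme ratio [I]/[E] of 200, giving the second-order constant k_obs/[I].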

Neutrophil elastase = target: T3, Neutrophil elastase (Homo sapiens, UniProt P08246); test: as §1; method in brief: as §2
T3 sequence (P08246 whole entry): T1 sequence (whole entry)

[4] = target: T1, Neutrophil elastase (Homo sapiens); test: Second-order rate constant for the inhibition of HLE (human leukocyte elastase); method in brief: as §2
[5] = target: T1, Neutrophil elastase (Homo sapiens); test: Second-order rate constant for the inhibition of human leukocyte elastase;NI=no inhibition; method in brief: as §2

| half-life [1] [days] | second-order inhibition rate constant [2] [M⁻¹ s⁻¹] | k obs / 1 [3] | other results | Structure (SMILES) |
| --- | --- | --- | --- | --- |
| 40.8 | 18.7 | inactive | – | O=C(OCN1C(=O)CC1S(=O)(=O)c1ccccc1)c1ccccc1 (centres undefined) |
| – | 19000 | – | – | CO[C@H]1C(=O)N2C(C(=O)O)=C(COC(C)=O)CS(=O)(=O)C12 (some centres undefined) |
| – | 2.2 | – | – | CCC1(CC)C(=O)N(COC(=O)c2ccccc2)C1Sc1ccccc1 (centres undefined) |
| 13.2 | 52.8 | inactive | – | CCC1(CC)C(=O)N(COC(=O)c2ccccc2)C1Sc1nc2ccccc2o1 (centres undefined) |
| 0.792 | – | – | IC50 (Neutrophil elastase): 110 µM | CO[C@H]1C(=O)N2C(C(=O)O)=C(CF)CS(=O)(=O)C12 (some centres undefined) |
| 0.0542 | – | inactive | k obs / 1 [4]: 35.5 M⁻¹ s⁻¹ | O=C(OCN1CCC1=O)c1ccccc1 |
| – | 43.2 | inactive | – | O=C(OCN1C(=O)CC1Sc1nc2ccccc2o1)c1ccccc1 (centres undefined) |
| 125 | 67.5 | inactive | – | CCC1(CC)C(=O)N(COC(=O)c2ccccc2)C1S(=O)(=O)c1ccccc1 (centres undefined) |
| – | 41.9 | inactive | – | CCC1(CC)C(=O)N(COC(=O)Nc2ccccc2)C1S(=O)(=O)c1ccccc1 (centres undefined) |
| – | – | – | k obs / 1 [5]: inactive | O=C(OCN1C(=O)CC1Sc1ccccc1)c1ccccc1 (centres undefined) |
| – | – | – | k obs / 1 [5]: inactive | O=C1CCN1CO |
| > 208 | 100 | inactive | – | CCC1(CC)C(=O)N(COC(=O)Nc2ccc(OC)cc2)C1S(=O)(=O)c1ccccc1 (centres undefined) |
| – | 60.9 | inactive | – | CCC1(CC)C(=O)N(COC(=O)Nc2ccc(C)cc2)C1S(=O)(=O)c1ccccc1 (centres undefined) |
| – | 32.3 | – | – | CCC1(CC)C(=O)N(COC(=O)NS(=O)(=O)c2ccc(C)cc2)C1S(=O)(=O)c1ccccc1 (centres undefined) |
| – | – | – | k obs / 1 [5]: inactive | CCC1(CC)C(=O)N(CO)C1S(=O)(=O)c1ccccc1 (centres undefined) |
